A1 apoptosis 2 = A1 inhibitors via caspase activation, primary screen, cell-based, luminescence, HTS, two replicates; MEF A1-2A-BIM cells, caspase-Glo luminescence, 3 h; percent of clofoctol response, DMSO zero; AID 2465, 2010; caspase activation, % (test concentration not listed); 24,000 tested, under 10 active; in the data active = caspase activation above about 5.9%
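Material: A1-2A-BIM-expressing MEF cells. Buffer or medium: RPMI-1640 plus 10% FBS. Incubation: cells settled overnight, compound exposure 3 h at 37 °C, 5% CO2. Signal: Caspase-Glo 3/7 luminescence, 1 h at room temperature.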
T cruzi intra = inhibitors of intracellular Trypanosoma cruzi, primary screen, cell-based, plate reader, single point, set 2; activity score (inhibition), % at 5.01 µM; 22,000 compounds, 4.9% hits; intracellular Trypanosoma cruzi in host cells; in the data active = activity score above about 55%;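 note: parasites and compound incubated about four days before reading; 0% = median of neutral control wells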
INS-1E ATP HTS = protection of INS-1E cells from cytokine death, primary screen, ATP luminescence, single point. protection from cytokine-induced ATP loss, % at 10 µM. AID 488910, 2010. INS-1E cytokine-induced death, 48 h; normalised: neutral wells 0, positive control 100. 20,000 compounds, 0.1% hits;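 active = mean replicate protection from cytokine-induced ATP loss at least 50% and at least 75% of replicates each reaching 50%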
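Material: INS-1E rat cells; Quantity: 8000 cells/well; Buffer or medium: phenol-red-free RPMI with 5% fetal bovine serum; Probe or stimulus: cytokine cocktail of IFN-γ, TNF-α and IL-1β; Compound dosing: single test concentration per compound, delivered by pin transfer; Incubation: 48 h co-treatment, 10 min post-lysis read; Signal: CellTiter-Glo luminescence.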
* hit, by the source's call; / = no result given. The entries come from a sample that favours hits as a whole.

SMILES | A1 apoptosis 2 | T cruzi intra | INS-1E ATP HTS
C[C@@H]1CN([C@H](C)CO)C(=O)Cc2cc(NS(=O)(=O)c3ccccc3)ccc2O[C@H]1CN(C)Cc1ccc(Oc2ccccc2)cc1 | / | 40.1 | -19.5
C[C@H](CO)N1C[C@H](C)[C@@H](CN(C)CC2CCCCC2)Oc2c(NC(=O)Nc3ccc(C(F)(F)F)cc3)cccc2C1=O | 0.2 | 69.3* | -70.8
C[C@H](CO)N1C[C@H](C)[C@@H](CN(C)Cc2ccc(Oc3ccccc3)cc2)Oc2c(NS(=O)(=O)c3ccc(Cl)cc3)cccc2C1=O | / | 64.9* | -15.4
COC(=O)CCCCCCC(=O)N/N=C/c1ccc(Br)s1 | 0.2 | -8.9 | 1.1
C[C@H](CO)N1C[C@H](C)[C@H](CN(C)S(=O)(=O)c2ccc(Cl)cc2)Oc2ccc(NS(=O)(=O)c3ccc(Cl)cc3)cc2C1=O | -0.7 | 63.6* | /
COc1ccc(NC(=O)Nc2ccc3c(c2)C(=O)N([C@@H](C)CO)C[C@@H](C)[C@H](CN(C)Cc2ccc(C(F)(F)F)cc2)OCCCC[C@@H](C)O3)cc1 | 0.8 | / | /
O=C(N/N=C/c1cccnc1Cl)c1ccccc1O | / | -0.1 | -31.2
C[C@H](CO)N1C[C@H](C)[C@H](CN(C)CC2CC2)Oc2c(NC(=O)CCCCCC(=O)Nc3ccccc3N)cccc2C1=O | -0.4 | 9.6 | 9.5
C[C@H]1CN([C@@H](C)CO)C(=O)Cc2cc(NC(=O)Nc3cccc4ccccc34)ccc2O[C@@H]1CN(C)Cc1ccc(Cl)c(Cl)c1 | / | 59.9* | -22.5
C[C@@H]1CN([C@@H](C)CO)C(=O)c2cccc(NC(=O)c3nc4ccccc4s3)c2O[C@@H]1CN(C)CC1CCCCC1 | / | 76.3* | -48.5
C[C@@H]1CCCCO[C@H](CN(C)Cc2ccc(Cl)c(Cl)c2)[C@H](C)CN([C@@H](C)CO)C(=O)c2cc(NC(=O)Nc3ccc4c(c3)OCO4)ccc2O1 | -1.7 | / | /
C[C@@H]1CN([C@@H](C)CO)C(=O)c2cccc(NC(=O)c3nc4ccccc4s3)c2O[C@H]1CN(C)CC1CC1 | -0.3 | -20.4 | -20.3
C[C@@H]1CCCCO[C@@H](CN(C)Cc2ccc(C(F)(F)F)cc2)[C@@H](C)CN([C@@H](C)CO)C(=O)c2cc(NC(=O)Nc3ccc4c(c3)OCO4)ccc2O1 | -1.3 | / | /
C[C@H](CO)N1C[C@H](C)[C@@H](CN(C)CC2CC2)Oc2c(NC(=O)CCCCCC(=O)Nc3ccccc3N)cccc2C1=O | 0.4 | 72.4* | 5.7
COc1ccc(CN(C)C[C@H]2OCCCC[C@H](C)Oc3ccc(NC(=O)Nc4ccc(C(F)(F)F)cc4)cc3C(=O)N([C@H](C)CO)C[C@@H]2C)cc1 | 1.0 | / | /
C[C@@H]1CN([C@@H](C)CO)C(=O)c2cccc(NC(=O)Nc3ccc(C(F)(F)F)cc3)c2O[C@H]1CN(C)CC1CC1 | -0.2 | 9.6 | -35.0

Assay outcomes from PubChem.
